Like-named read-outs stand apart in the source and are kept apart here.
How the values were obtained:
[1] = Pharmacokinetics, plasma LC-MS/MS, non-compartmental analysis; assay type: in vivo, human; conditions: AUC0–24 on Days 1 and 18/21 of Cycle 1, 600 mg/day dose
Outline: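 Oral daily dosing at 50–1,200 mg/day. On Cycle 1 Days 1 and 18/21, blood was drawn pre-dose and at 0.5, 1, 2, 4, 6, 8 and 24 h, with further trough days. Parent drug and a metabolite in plasma were measured by validated LC-MS/MS (LLOQ 1.0 ng/mL). Non-compartmental analysis was used. Dose proportionality was fitted as ln(Cmax or AUC0–24) = α + β ln(dose). T1/2,acc came from the accumulation ratio; steady state was judged from troughs.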

[2] = test system: hormone receptor-positive breast cancer; conditions: cited from earlier work

Structure (SMILES)	metabolite exposure relative to parent drug [1]	median progression-free survival ([2]; in combination with fulvestrant)	median progression-free survival ([2]; in combination with letrozole)
CNC(=O)c1cc2cnc(Nc3ccc(N4CCNCC4)cn3)nc2n1C1CCCC1 [LEQ803]	approximately 10%		
CC(=O)c1c(C)c2cnc(Nc3ccc(N4CCNCC4)cn3)nc2n(C2CCCC2)c1=O [palbociclib]		improved median progression-free survival	improved median progression-free survival

From PMC5621377 (Clinical cancer research : an official journal of the …, 2016)
